The list is not random: actives were taken first. Their share in the collection is about 1.7%.
SKN-1 inh: inhibitors of C. elegans SKN-1; AID 624304; 360,000 compounds, 0.49% hits; inhibition, % at 21.8 µM; C. elegans VP596 Pgst-4::GFP/RFP ratio, acrylamide-induced, 24 h;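 active = interference check ratio from 0.5 to 1.5 plus GFP to RFP signal ratio inhibition reaching or exceeding a fixed threshold, cut at about 30% in these data, passing the limit was not always enough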
eIF4H inh: inhibitors of RNA binding by human eIF4H; Q15056; eIF4H fluorescence polarization binding assay; inhibition, % at 35 µM; 290,000 compounds, 0.94% hits;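 also: calls also rest on retests at 20 µM and on dose response follow-up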
MT1-MMP act inh: blocks activation of human MT1-MMP; HT1080 RFP-PRO-GFP cells, GFP/RFP ratio fluorescence, overnight; percent of plate control window, DMSO zero; GFP/RFP ratio change, % at 20 µM; 360,000 compounds, 0.061% hits; AID 651647;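 active = GFP/RFP ratio change of at least 30% with cell ATP level not reduced by more than half and red fluorescence within 50% of control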
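Test system: HT1080 cells expressing an RFP-PRO-GFP fluorescent reporter construct / Compound dosing: single-point 20 µM compound, 1% DMSO / Schedule: cells overnight before dosing, compound overnight, 37 °C, 5% CO2 / Evaluation: GFP/RFP fluorescence ratio / Control set: DMSO and RFP-L50D-GFP cell wells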
MLLE-PAM2 inh: blocks PAM2 peptide binding to the PABP1 MLLE domain; GST-MLLE / FITC-PAM2 fluorescence polarization; inhibition, % at 20 µM; 360,000 compounds, 0.36% hits; AID 588489; in the data active = inhibition above about 35%, passing the limit was not always enough;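 also: plate controls were DMSO wells with GST-MLLE for no effect and wells lacking GST-MLLE protein for full effect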
Target sequence (P11940 whole entry, looked up, the tested form may be a part): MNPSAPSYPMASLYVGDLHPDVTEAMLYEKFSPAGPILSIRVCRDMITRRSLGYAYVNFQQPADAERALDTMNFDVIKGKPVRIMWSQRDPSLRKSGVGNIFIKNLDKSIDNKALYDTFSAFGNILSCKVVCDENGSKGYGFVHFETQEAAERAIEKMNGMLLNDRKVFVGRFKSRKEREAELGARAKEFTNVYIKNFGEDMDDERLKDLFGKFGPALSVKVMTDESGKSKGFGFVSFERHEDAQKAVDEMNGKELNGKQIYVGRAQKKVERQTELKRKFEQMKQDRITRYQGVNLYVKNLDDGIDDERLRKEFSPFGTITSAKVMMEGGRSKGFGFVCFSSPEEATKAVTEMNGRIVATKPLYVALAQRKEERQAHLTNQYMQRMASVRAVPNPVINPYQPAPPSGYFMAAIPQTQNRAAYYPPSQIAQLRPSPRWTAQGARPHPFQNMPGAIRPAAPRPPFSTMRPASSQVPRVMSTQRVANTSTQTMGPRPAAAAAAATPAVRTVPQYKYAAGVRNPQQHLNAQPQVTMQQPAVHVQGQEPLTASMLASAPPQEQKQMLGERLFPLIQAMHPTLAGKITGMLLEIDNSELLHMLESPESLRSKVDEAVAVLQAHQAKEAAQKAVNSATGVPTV
PABP FP inh: PABP-poly(A) binding inhibition | P11940 | PABP-poly(A) RNA binding, fluorescence polarization | inhibition, % at 35 µM | 290,000 compounds, 1% hits | AID 2014;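 also: calls also rest on retests at 20 µM and on dose response follow-up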
Starred values were filed as active, the others as inactive; i = inactive; ? = inconclusive; . = no result given; + = active, no number. Unless noted, no rule for the calls is given here.

SMILES | SKN-1 inh | eIF4H inh | MT1-MMP act inh | MLLE-PAM2 inh | PABP FP inh
O=C(O)COc1ccc2c(c1)O/C(=C\c1cccs1)C2=O | -7 | -6 | -16 | -6 | 5
O=C(C=Cc1ccc2c(c1)OCO2)OCC=Cc1ccc2c(c1)OCO2 | -7 | . | -3 | 3 | .
CC(CCc1ccco1)NC(=O)CSc1cc(=O)n(C)c2ccccc12 (stereo not given) | 37* | -2 | -1 | 10 | 0
CNC(=O)COC(=O)c1c2c(nc3ccccc13)CCC2 | -9 | 66* | -4 | -19 | 34
C/C(=N\Nc1ccc(C(F)(F)F)cn1)c1ccncc1 | -1 | + | -9 | 2 | 80*
COc1ccccc1C(=O)NC(=O)COC(=O)CCOc1cc(C)ccc1C | 15 | -20 | 0 | -2 | -9
Cc1ccc(C2Nc3cccc4cccc(c34)N2)s1 | -2 | 103 | 9 | 12 | 24*
CCOC(=O)c1cc(C)sc1/N=C/C1=C(O)CCCC1=O | -2 | 55* | 3 | 29 | 0.3*
O=C(Nc1ccccc1)OCCCc1ccccc1 | 35* | 7 | 2 | -12 | -10
O=C(NCc1cccnc1)/C(=C/c1ccco1)NC(=O)c1ccccc1 | -12 | -9 | -6 | 15 | 1
CC(C)CCNC(=O)NC(=O)COC(=O)/C=C/c1cnc2ccccc2n1 | 37* | -8 | -4 | -21 | 2
CC[n+]1c(C)sc2sc3ccccc3c21 | . | 15 | . | . | 55*
COc1cc(C(=O)NC2=NCCS2)cc(OC)c1OC | -3 | -6 | 10 | 3 | 1
COc1ccc(/C=N/c2oc(C)c(C)c2C#N)c(OC)c1 | 0 | 37 | 3 | -12 | 9
OC1CCCC1 | 7 | . | -1 | 1 | .
O=C(COc1ccc(-c2nnco2)cc1)Nc1c(F)cccc1F | 9 | . | 1 | 2 | .
COc1ccc([N+](=O)[O-])cc1N(CC(O)CN1CCCCC1)S(=O)(=O)c1ccc(C)cc1 (stereo not given) | -3 | 112* | 3 | 0 | 99*
Cc1cc2cc(CNC(=O)c3ccc(Br)o3)ccc2[nH]1 | 31 | 9 | 15 | 57* | 26
Cc1ccc(NC(=O)Cc2ccccc2)cc1S(=O)(=O)N1CCOCC1 | -18 | . | 3 | 2 | .
CCOc1cc(/C=C2\CCCc3c2nc2ccccc2c3C(=O)O)ccc1OC | -40 | ? | -57 | i | ?
CN(CC(=O)Nc1ccc(Cl)cc1)C(=O)CNC(=O)Cc1cccc2ccccc12 | -4 | . | 7 | -2 | .
COc1ccc(S(=O)(=O)n2nc(OC(=O)c3cccs3)cc2NC(=O)c2cccs2)cc1 | 2 | -7 | 11 | -24 | 8
CC[n+]1ccc(/C=C2\Sc3ccccc3N2CCCS(=O)(=O)[O-])c2ccccc21 | -3 | 0 | -24 | -143 | 55*
CCN1C(=O)CC(Sc2ccccc2N)C1=O (stereo not given) | -2 | 1 | 1 | 7 | -4
N=c1sccn1CC(=O)NC(c1ccccc1)c1ccccc1 | 4 | 1.1* | 9 | 2 | 81
SMILES | SKN-1 inh | eIF4H inh | MT1-MMP act inh | MLLE-PAM2 inh | PABP FP inh
COc1ccc(-c2ccc(-c3noc(-c4cccs4)n3)c(OC)n2)cc1 | 29 | 29* | -1 | -47 | 50*
CC(O)CC(=O)O (stereo not given) | 41* | . | 2 | 1 | .
COCC(C)NS(=O)(=O)c1ccc(C(=O)NC(Cc2ccccc2)c2ccccc2)cc1 (stereo not given) | 15 | -1 | 0 | -3 | 14
COC(=O)c1ccccc1NC(=O)CSc1nc(N)cc(=O)[nH]1 | 3 | 90* | -1 | 19 | 59
COc1cc(C(=S)N2CCC(C)CC2)ccc1O | 27 | 6 | 10 | 40* | 14
CCO[C@H]1OC(C(=O)O)=C[C@@H](C2CC2)[C@@H]1CCCO | . | 6 | . | . | 12
CCCCNC(=O)COC(=O)c1c2c(nc3ccccc13)CCC2 | 7 | 68* | -1 | -17 | 18*
C/C(=N\OCc1ccc(C#N)cc1)c1cc2ccccc2o1 | 54* | -1 | 5 | 12 | -8

Screens (PubChem BioAssay)
